The test system of assay [1] is Radical scavenging activity. Briefly: Antioxidant activity assessed as DPPH radical scavenging activity. Format: functional. The procedure, abridged: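 DPPH radical-scavenging test; activity expressed as RC50, reported in µg/mL.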
On the technique in general: Loss of DPPH colour is used to gauge radical scavenging.

Assay [2] in a line: Inhibition of Staphylococcus aureus sortase A.
Assay [3] concerns the target Isocitrate lyase (Candida albicans, UniProt Q9P8Q7). Kind of assay: Inhibition of Candida albicans isocitrate lyase.

Here are results for 20 compounds from ChEMBL document CHEMBL1140167, “Meroditerpenoids from the brown alga Sargassum siliquastrum” (J Nat Prod, 2008).

Converted amounts (≈) assume the structure as drawn. Bounds are passed on as bounds.

Isocitrate lyase, sequence (Q9P8Q7 whole entry): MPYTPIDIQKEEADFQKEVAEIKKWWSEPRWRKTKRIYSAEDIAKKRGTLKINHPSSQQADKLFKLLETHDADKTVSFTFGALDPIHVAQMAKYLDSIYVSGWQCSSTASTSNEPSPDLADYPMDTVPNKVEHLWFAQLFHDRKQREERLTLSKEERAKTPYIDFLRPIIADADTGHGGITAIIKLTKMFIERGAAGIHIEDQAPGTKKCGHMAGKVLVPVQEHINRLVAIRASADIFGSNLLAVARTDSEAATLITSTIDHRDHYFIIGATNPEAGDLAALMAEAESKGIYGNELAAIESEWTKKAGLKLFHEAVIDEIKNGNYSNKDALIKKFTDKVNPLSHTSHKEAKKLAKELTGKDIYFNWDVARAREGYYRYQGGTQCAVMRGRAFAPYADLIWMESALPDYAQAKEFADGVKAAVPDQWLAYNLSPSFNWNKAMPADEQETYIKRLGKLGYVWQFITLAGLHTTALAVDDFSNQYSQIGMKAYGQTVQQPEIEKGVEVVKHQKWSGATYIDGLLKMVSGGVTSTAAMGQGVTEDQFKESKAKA

On to `C=CC(C)(CC/C=C(\C)CC/C=C(\C)[C@@H](O)[C@H](O)C=C(C)C)Oc1ccc(O)cc1CC(=O)OC` (some centres not stated) [NAHOCOL D2], for which the RC50 in assay [1] came out at 12.4 µg/mL. Further, the IC50 (commonly the concentration at which inhibition is half-maximal) in assay [2] is > 200 µg/mL.

`COC(=O)Cc1cc(O)cc(C/C=C(/C)CCC(=O)C(C)CC/C=C(\C)C[C@H](O)C=C(C)C)c1O` (some centres not stated): the RC50 in assay [1] amounted to 0.1 µg/mL. For the same compound, the IC50 in assay [2] turned out to be 23 µg/mL (≈ 47.3 µM).

Regarding `C=CC(C)(CC/C=C(\C)CCCC(C)C(O)/C=C/C(=C)C)Oc1ccc(O)cc1CC(=O)OC` (configuration not stated), the IC50 in assay [3] was 106 µM; in assay [2] it was > 200 µg/mL. In assay [1], the RC50 came out at 12.4 µg/mL.

Turning to `C=CC(C)(CC/C=C(\C)CC/C=C(\C)[C@H](O)C(=O)C=C(C)C)Oc1ccc(O)cc1CC(=O)OC` (some centres not stated), the values for the IC50 in assay [3] and in assay [2] were 103 µM and > 200 µg/mL, respectively. In addition, the RC50 in assay [1] was 14.7 µg/mL.

For `COC(=O)Cc1cc(O)cc(C/C=C(\C)CC/C=C(\C)CC/C=C(\C)[C@@H](O)[C@@H](O)C=C(C)C)c1O` [ISONAHOCOL D2], the RC50 in assay [1] was determined as 0.12 µg/mL. Besides, in assay [2], the IC50 worked out at 23 µg/mL (≈ 47.3 µM).

Take `C=CC(C)(CC/C=C(\C)CC/C=C(/C)[C@H](O)C(=O)C=C(C)C)Oc1ccc(O)cc1CC(=O)OC` (some centres not stated): the results for the IC50 in assay [3] and in assay [2] were 103 µM and > 200 µg/mL, respectively. For the same compound, the RC50 in assay [1] was determined as 23.2 µg/mL.

As for `COC(=O)CC1(C/C=C(\C)CC/C=C(\C)CC/C=C(\C)[C@@H](O)[C@@H](O)C=C(C)C)CC(=O)C=CC1=O` (some centres not stated), the RC50 in assay [1] was > 300 µg/mL. This compound returned a half-inhibitory concentration (IC50) in assay [2] of 23 µg/mL (≈ 47.3 µM).

For the compound `C=CC(C)(CC/C=C(\C)C[C@@H]1C=C(C)C(=O)[C@H]1C=C(C)C)Oc1ccc(O)cc1CC(=O)OC` (some centres not stated), the figures for the IC50 in assay [3] and in assay [2] were 107 µM and > 200 µg/mL, respectively. In addition, the RC50 in assay [1] was 11.7 µg/mL.

For `CC(C)=CC(O)C(=O)/C(C)=C/CC/C(C)=C/CCC(C)(O)CCc1cc(O)cc(C)c1O` (configuration not stated), the results for the IC50 in assay [3] and in assay [2] were 112 µM and > 200 µg/mL, respectively. For the same compound, in assay [1], the RC50 amounted to 0.24 µg/mL.

As to `C=CC(C)(CC/C=C(\C)CCCC(C)C(O)C(=O)C=C(C)C)Oc1ccc(O)cc1CC(=O)OC` (configuration not stated), the RC50 in assay [1] is 9.12 µg/mL. For the same compound, the IC50 in assay [2] is > 200 µg/mL.

For `C=CC(C)(CC/C=C(\C)CC/C=C(\C)C(=O)[C@@H](O)C=C(C)C)Oc1ccc(O)cc1CC(=O)OC` (some centres not stated), the values for the half-maximal inhibitory concentration (IC50) in assay [3] and in assay [2] were 103 µM and > 200 µg/mL, respectively. Moreover, the RC50 in assay [1] was 12.6 µg/mL.

`C=CC(C)(CC/C=C(\C)CC/C=C(\C)[C@@H](O)[C@@H](O)C=C(C)C)Oc1ccc(O)cc1CC(=O)OC` (some centres not stated) [NAHOCOL D1]: in assay [1], the RC50 was 18.5 µg/mL. Besides, in assay [2], the IC50 is > 200 µg/mL.

Take `COC(=O)Cc1cc(O)cc(C/C=C(/C)CC/C=C(\C)CC/C=C(\C)C(=O)[C@@H](O)C=C(C)C)c1O`: the RC50 in assay [1] was 0.33 µg/mL. The same compound yielded an IC50 in assay [2] of 23 µg/mL (≈ 47.5 µM).

For the compound `C=CC(C)(CC/C=C(\C)CCCC(C)C(=O)[C@H](O)C=C(C)C)Oc1ccc(O)cc1CC(=O)OC` (some centres not stated) [NAHOCOL A1], the RC50 in assay [1] worked out at 12.7 µg/mL. Further, the half-maximal inhibitory concentration (IC50) in assay [2] is > 200 µg/mL.

Regarding `C=CC(C)(CC/C=C(\C)CCCC(C)[C@@H](O)C(=O)C=C(C)C)Oc1ccc(O)cc1CC(=O)OC` (some centres not stated), the RC50 in assay [1] worked out at 17.2 µg/mL. Moreover, the IC50 in assay [2] was > 200 µg/mL.

With `COC(=O)Cc1cc(O)cc(C/C=C(\C)CC/C=C(\C)CCCC(C)C(=O)[C@@H](O)C=C(C)C)c1O` (some centres not stated), in assay [1], the RC50 stood at 0.3 µg/mL. Also, in assay [2], the IC50 was 23 µg/mL (≈ 47.3 µM).

With `COC(=O)Cc1cc(O)cc(C/C=C(/C)CC/C=C(\C)CC/C=C(\C)[C@@H](O)[C@@H](O)C=C(C)C)c1O` [ISONAHOCOL D1], in assay [1], the RC50 stood at 0.13 µg/mL. In addition, the IC50 in assay [2] is 23 µg/mL (≈ 47.3 µM).

Take `C=CC(C)(CC/C=C(\C)CCCC(C)C(=O)[C@@H](O)C=C(C)C)Oc1ccc(O)cc1CC(=O)OC` (some centres not stated) [NAHOCOL A]: in assay [1], the RC50 was found to be 11.3 µg/mL. Moreover, the IC50 in assay [2] is > 200 µg/mL.

Regarding `CC(C)=CCC/C(=C/CC/C(C)=C/CC/C(C)=C/Cc1cc(O)cc(C)c1O)C(=O)O` [SARGAHYDROQUINOIC ACID], the IC50 in assay [3] was 117 µM; in assay [2] it was > 200 µg/mL. Further, the RC50 in assay [1] came to 0.17 µg/mL.

On to `COC(=O)Cc1cc(O)cc(C/C=C(\C)CC/C=C(\C)CC/C=C(\C)C(=O)[C@@H](O)C=C(C)C)c1O`, for which, in assay [1], the RC50 was found to be 0.31 µg/mL. The compound further displayed a 50% inhibitory concentration (IC50) in assay [2] of 23 µg/mL (≈ 47.5 µM).
